Most compounds without a hit are left out; they make up all but 1.8% or so of the library.
ATG4B inh – blocks human ATG4B protease cleavage of LC3 substrate; ATG4B cleavage of LC3-PLA2, NBD-HPC fluorescence, 1 h; 340,000 compounds, 0.51% hits; inhibition, % at 8.33 µM; Q9Y4P1; in the data active means inhibition above about 40%
Target sequence (Q9Y4P1 whole entry, looked up): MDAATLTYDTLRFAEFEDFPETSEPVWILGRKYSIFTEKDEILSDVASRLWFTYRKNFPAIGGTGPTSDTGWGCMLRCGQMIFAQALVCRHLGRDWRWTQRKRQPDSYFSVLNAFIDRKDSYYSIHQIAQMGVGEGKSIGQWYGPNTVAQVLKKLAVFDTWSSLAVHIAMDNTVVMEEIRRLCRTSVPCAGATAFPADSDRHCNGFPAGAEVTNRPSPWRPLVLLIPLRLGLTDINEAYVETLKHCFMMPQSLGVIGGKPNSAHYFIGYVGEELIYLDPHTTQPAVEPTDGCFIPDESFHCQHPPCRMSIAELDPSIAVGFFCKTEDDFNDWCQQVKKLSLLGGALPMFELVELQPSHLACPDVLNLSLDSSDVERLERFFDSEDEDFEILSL
HKDC1 inhibitor – blocks human hexokinase HKDC1 activity; inhibition, % at 20 µM; 340,000 compounds, 0.16% hits; recombinant HKDC1, G6PDH/diaphorase resazurin coupled fluorescence;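 active means inhibition above about 35% when tested at 20 µM, limit read from the data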
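Assay system: in-house recombinant HK5 (HKDC1) enzyme. Input: HKDC1 at 5 µg/mL. Medium: Tris pH 8.0 buffer with MgCl2, Tween-20, BSA, BME. Dosing: single 20 µM dose. Schedule: 90 min reaction incubation at room temperature, dark. Signal: resazurin-to-resorufin fluorescence via G6PDH and diaphorase coupling, 525/613 nm. Controls: DMSO-enzyme wells negative, buffer-substituted wells positive.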
LANA-H2B inh – blocks KSHV LANA binding to histone H2A/H2B. AID 2629. inhibition, % (concentration not given with the values). cell-free LANA-H2A/H2B peptide, fluorescence polarization. 320,000 compounds, 0.6% hits. Q9QR71; in the data active means inhibition mostly above about 10%, no sharp cut-off; inactive means mostly below about 6.7%
Bfl-1 A1 inh – inhibitors of the anti-apoptotic protein A1, read as caspase activation; 330,000 compounds, 0.066% hits; caspase activation, % (test concentration not listed); AID 2462; MEF A1-2A-BIM cells, Caspase-Glo 3/7 luminescence, 3 h; percent of clofoctol response, vehicle zero;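 active means over half of replicate activation scores above 10%, or exactly half above 10 with the replicate mean above 10; inconclusive means replicate mean below 10 yet half the replicates above 10; inactive means over half of replicates below 10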
HDAC3 inh – inhibitors of human histone deacetylase 3; recombinant HDAC3, fluorogenic peptide/trypsin coupled, fluorescence; inhibition, % at 8.3 µM; 320,000 compounds, 0.15% hits; AID 2718; in the data active means inhibition above about 26%, passing the limit was not always enough; inconclusive means no clear call, values can overlap the other calls
AI-2 QS mod – Vibrio harveyi AI-2 quorum sensing modulation; 300,000 compounds, 0.4% hits; activity change, % at 7.5 µM; Vibrio harveyi JMH597 AI-2 luminescence/OD600 ratio, 9 h; hits give low values; strain lacks LuxN and CqsS sensors; 0 = neutral-control median; in the data active means activity change below about -75%, passing the limit was not always enough; inconclusive means no clear call, values can overlap the other calls;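 further: luminescence divided by OD600 gain over 9 h not by final OD600 alone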
JMH597 growth rt – retest Vibrio harveyi JMH597 growth inhibition; AID 2726; OD600 absorbance, 9 h; lacks LuxN and CqsS sensors; 750 compounds, 1% hits; growth inhibition, % at 7.5 µM; shares compounds with AI-2 QS mod;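 active means every replicate shows growth inhibition above 50%; inconclusive means at least half, but not all, replicates pass that cutoff; inactive means fewer than half of replicates pass it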
BB721 lum counter – retest counter-screen: BB721 constitutive quorum sensing luminescence decrease; inhibition, % at 7.5 µM; 750 compounds, 95% hits; shares compounds with AI-2 QS mod; AID 2727; Vibrio harveyi BB721 luminescence, 9 h;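 active means inhibition above about 80% in every replicate, not just on average, limit read from the data; inconclusive means at least half of replicates past the limit, but not all; inactive means fewer than half of replicates past the limit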
BB721 growth – retest: inhibitors of Vibrio harveyi BB721 growth; shares compounds with AI-2 QS mod; OD600 absorbance, 9 h; growth inhibition, % at 7.5 µM; 750 compounds, 3% hits;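 active means every replicate shows growth inhibition above 50%; inconclusive means at least half but not all replicates above 50% inhibition; inactive means under half of replicates above 50% inhibition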
AI-2 QS JMH597 – Vibrio harveyi AI-2 signaling luminescence modulation – JMH597 strain, confirmation. Vibrio harveyi JMH597 AI-2 quorum sensing luminescence, 9 h; luxN and CqsS knockout, AI-2 only. shares compounds with AI-2 QS mod. 750 compounds, 97% hits. inhibition, % at 7.5 µM. AID 2736;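 active means every replicate shows more than 75% inhibition of signal versus neutral control wells; inconclusive means half to three quarters of replicates exceed 75% inhibition; inactive means fewer than half of replicates exceed 75% inhibition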
A number is an active result; - = inactive; ? = inconclusive; . = not tested or not shown.

SMILES	ATG4B inh	HKDC1 inhibitor	LANA-H2B inh	Bfl-1 A1 inh	HDAC3 inh	AI-2 QS mod	JMH597 growth rt	BB721 lum counter	BB721 growth	AI-2 QS JMH597
COc1ccc(CC(=O)O/N=C(\N)c2ccc(C)cc2)cc1	-	-	-	-	-	-89	-	96	-	97
CC(C)(C)c1ccc(/C=N/Nc2nncn2N)cc1	-	-	-	-	-	-	.	.	.	.
CC(Cc1cccnc1)NC(=O)c1cc(COc2c(F)cccc2F)on1 (stereo not given)	-	-	-	-	-	?	-	87.7	-	91.6
O=C(Cc1coc2cc(O)ccc12)N1CCN(S(=O)(=O)c2ccc(Br)cc2)CC1	-	-	.	.	.	.	.	.	.	.
CCOc1ccc2nc(NC(=O)CSc3nc(-c4ccccc4)c(C#N)c(=O)[nH]3)sc2c1	-	-	.	.	.	-	.	.	.	.
COc1cccc(CSc2nnc(-c3ccc(F)cc3)o2)c1	-	-	-	-	-	-91	-	96	-	97
c1ccc(-c2noc(CSc3nc4ccccc4o3)n2)cc1	-	-	-	-	-	?	-	87	-	94
Cc1cc(C)cc(NC(=O)COC(=O)c2n[nH]c3ccccc23)c1	-	-	-	-	-	-88.7	-	95.8	-	96.4
COc1ccc(CNc2oc(-c3ccccc3)nc2C#N)cc1	-	-	-	-	-	-95.4	-	97.9	-	98.8
CCCCOC(=O)Nc1ccc(S(=O)(=O)Nc2ncccn2)cc1	-	-	-	-	-	-91	-	96	-	97
COc1ccc(-c2nnc(SCc3cccc(C#N)c3)o2)cc1	-	-	-	-	-	-	.	.	.	.
O=C(Cc1ccc(Cl)cc1)N/N=C/c1ccncc1	-	-	-	-	?	-81	-	92	-	92
c1ccc(OCCSc2nc3ccccc3o2)cc1	-	-	-	-	-	-80	-	94	-	96
C#CCOCCOCCOCCNc1nc(N2CCN(C(=O)[C@H](C(C)C)n3cc(CCO)nn3)CC2)nc(N2CCN(C(=O)[C@H](C)n3cc(CCCN=C(N)N)nn3)CC2)n1	-	-	.	.	.	.	.	.	.	.
Cc1cc(C(=O)CCC(=O)N(C)CC(=O)Nc2ccccc2Br)c(C)s1	-	-	-	-	-	-	.	.	.	.
O=C1COc2ccc(C(=O)COC(=O)Cc3ccccc3F)cc2N1	-	-	-	-	-	-83	-	88	-	91
CN(C)/C=C1/C(=O)N(c2ccc([N+](=O)[O-])cc2)N=C1c1ccccc1	.	.	-	-	?	-	.	.	.	.
CC(=O)c1cccc(NC(=O)C2CC(c3ccc(F)cc3)=NO2)c1 (stereo not given)	-	-	-	-	-	-91	-	97	-	98
COc1cccc(COC(=O)C2CC(=O)N(Cc3ccco3)C2)c1OC (stereo not given)	-	-	-	-	-	-	.	.	.	.
COc1cc(C(=O)NCCNC(=O)c2ccco2)cc(OC)c1OC	-	-	.	.	.	.	.	.	.	.
O=C(O)c1ccc(N/N=C/c2ccc3c(c2)OCO3)cc1	-	-	-	-	-	-84.7	-	97.9	-	97.6
CCOc1ccc(C(=O)CCN2CCCCC2)cc1	-	-	-	-	-	-	.	.	.	.
O=C(CCNS(=O)(=O)c1ccc(OC(F)(F)F)cc1)Nc1cccc(S(=O)(=O)N2CCCC2)c1	-	-	.	.	.	.	.	.	.	.
Cc1cccc(NC(=O)NCc2ccc3c(c2)OCO3)c1	.	.	-	-	-	-87	-	96	-	96
O=C(CN1C(=O)c2ccccc2C1=O)Nc1ccc(-c2nc3ccccc3o2)cc1	-	-	-	-	-	-92	-	87	-	93
SMILES	ATG4B inh	HKDC1 inhibitor	LANA-H2B inh	Bfl-1 A1 inh	HDAC3 inh	AI-2 QS mod	JMH597 growth rt	BB721 lum counter	BB721 growth	AI-2 QS JMH597
CCOC(=O)[C@@H]1[C@H]2COc3cc(OC)ccc3[C@H]2N2C(=O)N(c3cccc(F)c3)C(=O)[C@@]12C	-	-	-	-	-	.	.	.	.	.
OCC(O)C(O)C(O)c1cnn(-c2ccccc2)n1 (stereo not given)	-	-	.	.	.	.	.	.	.	.
Clc1ccc(OCc2cc(-c3ccccc3)no2)cc1Cl	-	-	-	-	-	?	-	97	-	98
CC(C)NS(=O)(=O)c1ccc(NC(=O)C(C)OC(=O)CCCOc2ccccc2)cc1 (stereo not given)	-	-	.	.	.	.	.	.	.	.
COC(=O)c1cccc(NC(=O)CN2C(=O)c3ccccc3C2=O)c1	-	-	-	-	-	-97.0	-	99.5	-	99.7
O=[N+]([O-])c1ccc(Cl)cc1Sc1nc2ccccc2o1	-	-	-	-	-	?	.	.	.	.
NC(=O)C1CCN(C(=O)CCSCc2ccc(Cl)c(Cl)c2)CC1	-	-	-	-	-	-	.	.	.	.
COc1ccc(N2CCN(C(=O)Cn3nnc(-c4cccs4)n3)CC2)cc1	-	-	-	-	-	-	.	.	.	.
O=S(=O)(c1ccccc1)N1CCN(C(=S)Nc2ccccc2Cl)CC1	-	-	-	-	.	-	.	.	.	.
Cc1ccc(CC(=O)O/N=C(\N)c2ccccn2)cc1	-	-	-	-	-	-84	-	87	-	91
COc1ccc(NC(=O)[C@@H]2CCCN2S(=O)(=O)c2ccccc2F)cc1S(=O)(=O)N1CCCCC1	-	-	-	-	-	.	.	.	.	.
Cn1cnc([N+](=O)[O-])c1Sc1nc(N)nc2c1ncn2Cc1ccccc1	-	-	.	.	.	.	.	.	.	.
Cc1sc2ncnc(OCC(=O)c3ccc(S(=O)(=O)N4CCCC4)cc3)c2c1C	-	-	-	-	-	-90	?	98	69	99
COc1ccccc1N1CCN(C(=O)c2cccc(N3C(=O)NC4CC3(C)Oc3c(OC)cccc34)c2)CC1 (stereo not given)	-	-	-	-	-	-83	-	-	-	-
COc1ccc(-c2cc(=O)oc3cc(OC(=O)C4CCCCC4)c(Cl)cc23)cc1	-	-	-	-	-	-	.	.	.	.
COc1ccc(-c2noc(CCc3ccccc3)n2)cc1	-	-	-	-	-	?	-	94.5	-	96.8
O=C(c1ccco1)N1CCN(c2ncnc3c(-c4ccc(Cl)cc4)nsc23)CC1	-	-	-	-	-	-	.	.	.	.
O=C(O)c1ccc(N/N=C/c2cc3c(cc2[N+](=O)[O-])OCO3)cc1	-	-	-	-	-	?	-	93.5	-	94.0
O=C(NCCc1nc2ccccc2[nH]1)/C(=C/c1ccco1)NC(=O)c1ccc(Br)cc1	-	-	-	-	-	-	.	.	.	.
O=C(/C=C/c1cccc(F)c1)NCc1ccc2c(c1)OCO2	-	-	-	-	-	-88	-	96	-	97
O=C(NC1CCCCC1)C(c1ccc(F)cc1)N(Cc1ccc2c(c1)OCO2)C(=O)c1cnsn1 (stereo not given)	-	-	-	-	-	-	.	.	.	.

Screens as filed in PubChem.
